pIC50: −log10 of the molar value.
Tests used:
[1] = system: HCT-116; assay: Cell cycle arrest in HCT116 cells by accumulation at S phase at 100 uM after 72 hrs; assay type: functional, Homo sapiens
In short: (§1)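 Colorectal cells given 100 µM compound for 72 h. Afterwards 10^6 cells/mL were resuspended in propidium iodide solution and held overnight at 4 °C, then run on flow cytometry. Doublets and aggregates were gated out on FL2-area/FL2-width before calculating the percentage of cells in G1, S and G2/M phases.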

[2] = system: SW48; assay: Cell cycle arrest in SW48 cells by accumulation at S phase at 100 uM after 72 hrs; assay type: functional, Homo sapiens; in short: as §1
[3] = Antiproliferative activity against human Mes-sa cells after 72 hrs; assay type: functional, cell-based
In short: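 Cells seeded at 5 × 10^3 cells/well and allowed 24 h in medium before compound addition. Exposure lasted 72 h, followed by MTT read-out. Growth was expressed as absorbance relative to untreated controls, and IC50 was taken as the dose giving 50% growth inhibition. Five separate experiments were run, each in triplicate, reported as mean ± SD.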

[4] = system: SW480; assay: Cell cycle arrest in SW480 cells by accumulation at S phase at 100 uM after 72 hrs; assay type: functional, Homo sapiens; in short: as §1
[5] = system: HCT-116; assay: Antiproliferative activity against human HCT116 cells after 72 hrs; assay type: functional, cell-based; details: HCT-116, 72 h
In short: (§2)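 Asynchronously growing cells seeded at 5 × 10^3 cells/well and held 24 h in medium, then exposed to drug for 72 h; MTT reagent (5 mg/mL stock) added. Growth taken as absorbance of treated wells as percent of untreated controls. IC50 is the dose giving 50% growth inhibition versus untreated cells. Five separate experiments, each in triplicate; mean ± SD.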

[6] = system: SW480; assay: Cell cycle arrest in SW480 cells by accumulation at G2/M phase at 100 uM after 72 hrs; assay type: functional, Homo sapiens; in short: as §1
[7] = system: MCF7; assay: Antiproliferative activity against human MCF7 cells after 72 hrs; assay type: functional, cell-based; details: MCF7, 72 h; in short: as §2
[8] = system: SW48; assay: Cell cycle arrest in SW48 cells by accumulation at G2/M phase at 100 uM after 72 hrs; assay type: functional, Homo sapiens; in short: as §1
[9] = system: HCT-116; assay: Cell cycle arrest in HCT116 cells by accumulation at G2/M phase at 100 uM after 72 hrs; assay type: functional, Homo sapiens; in short: as §1
[10] = system: HCT-116; assay: Cell cycle arrest in HCT116 cells by accumulation at G1 phase at 100 uM after 72 hrs; assay type: functional, Homo sapiens; in short: as §1
[11] = system: SW480; assay: Antiproliferative activity against human SW480 cells after 72 hrs; assay type: functional, cell-based; details: SW480, 72 h; in short: as §2
[12] = system: SW48; assay: Cell cycle arrest in SW48 cells by accumulation at G1 phase at 100 uM after 72 hrs; assay type: functional, Homo sapiens; in short: as §1
[13] = system: SW480; assay: Cell cycle arrest in SW480 cells by accumulation at G1 phase at 100 uM after 72 hrs; assay type: functional, Homo sapiens; in short: as §1
[14] = system: SW48; assay: Antiproliferative activity against human SW48 cells after 72 hrs; assay type: functional, cell-based; details: SW48, 72 h; in short: as §2

Row | SMILES | Activity [1] | Activity [2] | pIC50 [3] | Activity [4] | pIC50 [5] | Activity [6] | pIC50 [7] | Activity [8] | Activity [9] | Activity [10] | pIC50 [11] | Activity [12] | Activity [13] | pIC50 [14]
1 | COC(=O)c1cc(O)c2[nH]c3ncccc3c2c1 | 29.1% | 18.9% | 4.80 | 26.5% | 5.15 | 14.7% | 4.96 | 18.7% | 14.3% | 56.6% | 5.06 | 62.4% | 58.7% | 5.05
2 | COC(=O)c1cc(OC)c2[nH]c3ncccc3c2c1 | 31% | 23% | 3.84 | 27.3% | 5.07 | 11.9% | 5.36 | 18.1% | 16.4% | 52.6% | 5.33 | 59% | 60.7% | 5.25
3 | COc1cc(CO)cc2c1[nH]c1ncccc12 | 17.4% | 9.7% | 4.19 | 33% | 4.44 | 14.7% | 4.24 | 32.4% | 29.3% | 53.3% | 4.20 | 57.4% | 52.3% | 4.68
4 | COC(=O)c1cc(O)c2[nH]c3ccccc3c2c1 [CLAUSINE E] | 12.1% | 12.5% | 4.46 | 17.5% | 5.72 | 25.7% | 6.22 | 21.9% | 28% | 60% | 5.32 | 65.6% | 59.9% | 4.68
5 | O=c1[nH]cc(F)c(=O)[nH]1 [FLUOROURACIL] | – | – | – | – | 5.55 | – | 6.52 | – | – | – | 5.46 | – | – | 5.28
6 | COC(=O)c1cc(OC)c2[nH]c3ccccc3c2c1 [MUKONINE] | 17.4% | 14.1% | 4.10 | 33.8% | 4.37 | 10.3% | 4.52 | 9% | 11.7% | 70.8% | 4.14 | 76.7% | 55.8% | 4.21
